This is an account of results in ChEMBL document CHEMBL4028873, “The Discovery of a Dual TTK Protein Kinase/CDC2-Like Kinase (CLK2) Inhibitor for the Treatment of Triple Negative Breast Cancer Initiated from a Phenotypic Screen” (J Med Chem, 2017).

SMILES strings stand for the structures. pIC50: −log10 of the molar value. Calls of active or inactive are those of the source. The calls are words filed in the database; no cut-off is given here.

In data set [1] the target is Dual specificity tyrosine-phosphorylation-regulated kinase 1A (Homo sapiens, UniProt Q13627). In words: Inhibition of human full length GST-tagged DYRK1A expressed in baculovirus by Z'-LYTE assay.
Data set [2] addresses c-Jun N-terminal kinase, JNK (Homo sapiens, UniProt P45983+P53779+P45984). In words: Inhibition of JNK1/JNK2/JNK3 in human HCT116 cell lysate after 1 hr by LC-MS/MS analysis relative to control.
In the next data set the test system is MDA-MB-231. In words: Antiproliferative activity against human MDA-MB-231 cells after 3 days by CellTiter-Glo assay. Format: functional, cell-based. A digest of the protocol: (§1)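 Cell lines kept in vendor-recommended growth media; 3-day compound exposure, then CellTiter-Glo luminescence read. Percent inhibition per concentration normalized to DMSO control, triplicate wells.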

The next data set concerns MDA-MB-468. Put plainly: Antiproliferative activity against human MDA-MB-468 cells after 3 days by CellTiter-Glo assay. Format: functional, cell-based. A digest of the protocol:
as §1

A short description of data set [3]: Metabolic stability in human liver S9 fraction assessed as percent of compound remaining after 60 mins. Format: ADME, tissue-based. Conditions: read-out: Stability.
A short description of data set [4]: Clearance in rat at 2 mg/kg, iv. The data set is classed as ADME, organism-based. To be noted: in vivo.
Another data set has as its system CAL-51. In words: Antiproliferative activity against human CAL51 cells xenografted in SCID mouse assessed as tumor growth inhibition at 10 mg/kg, iv administered every 3 days for 16 days relative to control. Format: functional. To be noted: CAL-51, iv, read-out: TGI. A digest of the protocol:
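Mice bearing tumors of about 125 mm3 randomized (n = 8−10/group) and given compound intravenously at the listed doses and schedules. Tumors measured twice weekly by digital caliper on long and short axes; volume = width² × length/2.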

Data set [5] has as its target Dual specificity protein kinase CLK2 (Homo sapiens) (UniProt P49760). Conditions: 3 uM.
Data set [6] deals with Dual specificity tyrosine-phosphorylation-regulated kinase 1B (Homo sapiens, UniProt Q9Y463). To be noted: 3 uM.
For data set [7], the target named is T1, Phosphorylase b kinase gamma catalytic chain, skeletal muscle/heart isoform (Homo sapiens, UniProt Q16816). Conditions: 3 uM.
Target sequence in this assay (Q16816 whole entry, looked up, canonical isoform): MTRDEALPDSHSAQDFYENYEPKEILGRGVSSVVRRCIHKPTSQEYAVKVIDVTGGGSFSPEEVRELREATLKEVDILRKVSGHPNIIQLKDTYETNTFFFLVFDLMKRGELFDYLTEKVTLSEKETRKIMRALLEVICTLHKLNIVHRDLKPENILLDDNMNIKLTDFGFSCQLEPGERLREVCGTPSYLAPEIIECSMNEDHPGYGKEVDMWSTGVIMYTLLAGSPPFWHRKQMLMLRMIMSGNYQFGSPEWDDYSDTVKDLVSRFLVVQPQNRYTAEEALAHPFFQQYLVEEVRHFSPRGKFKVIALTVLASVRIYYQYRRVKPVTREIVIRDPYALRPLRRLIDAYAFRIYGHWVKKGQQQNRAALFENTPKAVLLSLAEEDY
Data set [8] has as its target T1, Phosphorylase b kinase gamma catalytic chain, skeletal muscle/heart isoform. Put plainly: Inhibition of full length human GST-tagged PHKG1 expressed in baculovirus by Z'-LYTE assay.
Target sequence in this assay (Q16816 whole entry, canonical isoform): as the sequence (Q16816 whole entry, looked up, canonical isoform) above
Data set [9] in a line: Metabolic stability in rat liver S9 fraction assessed as percent of compound remaining after 60 mins. Conditions: read-out: Stability. The data set is classed as ADME, tissue-based.

Sequence of Dual specificity protein kinase CLK2 (Homo sapiens) (P49760 whole entry, looked up): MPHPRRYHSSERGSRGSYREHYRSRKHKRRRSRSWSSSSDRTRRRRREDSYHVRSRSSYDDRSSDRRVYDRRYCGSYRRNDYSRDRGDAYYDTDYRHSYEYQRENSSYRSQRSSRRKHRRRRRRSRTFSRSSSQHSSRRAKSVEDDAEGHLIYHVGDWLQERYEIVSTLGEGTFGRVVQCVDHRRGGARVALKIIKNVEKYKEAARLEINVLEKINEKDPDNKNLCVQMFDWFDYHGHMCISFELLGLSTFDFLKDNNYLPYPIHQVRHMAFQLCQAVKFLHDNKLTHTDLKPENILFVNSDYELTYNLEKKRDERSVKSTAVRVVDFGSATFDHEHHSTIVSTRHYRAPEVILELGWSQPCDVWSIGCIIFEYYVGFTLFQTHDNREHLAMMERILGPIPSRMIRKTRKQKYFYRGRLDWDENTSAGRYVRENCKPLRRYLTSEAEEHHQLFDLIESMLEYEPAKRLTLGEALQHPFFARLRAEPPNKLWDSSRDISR
Sequence of Dual specificity tyrosine-phosphorylation-regulated kinase 1B (Q9Y463 whole entry, looked up, canonical isoform): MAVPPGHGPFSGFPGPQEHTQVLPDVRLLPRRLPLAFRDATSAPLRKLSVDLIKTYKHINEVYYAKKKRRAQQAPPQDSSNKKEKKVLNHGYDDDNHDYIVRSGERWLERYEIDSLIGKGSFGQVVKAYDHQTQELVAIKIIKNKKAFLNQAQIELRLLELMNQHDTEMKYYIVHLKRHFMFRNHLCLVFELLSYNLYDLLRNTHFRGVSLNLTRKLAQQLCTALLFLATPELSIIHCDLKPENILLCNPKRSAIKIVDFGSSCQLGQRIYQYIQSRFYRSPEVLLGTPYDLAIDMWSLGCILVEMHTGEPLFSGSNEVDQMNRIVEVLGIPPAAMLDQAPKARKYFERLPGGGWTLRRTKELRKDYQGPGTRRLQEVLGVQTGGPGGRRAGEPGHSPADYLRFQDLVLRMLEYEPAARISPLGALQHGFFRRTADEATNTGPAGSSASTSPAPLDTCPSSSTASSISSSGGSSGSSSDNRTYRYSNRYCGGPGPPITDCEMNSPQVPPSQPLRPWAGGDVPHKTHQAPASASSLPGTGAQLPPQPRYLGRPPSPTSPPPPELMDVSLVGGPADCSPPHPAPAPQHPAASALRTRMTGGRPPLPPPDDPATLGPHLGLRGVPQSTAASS

Turning to `CNC(=O)c1ccc(Nc2nc(OC3CCCC3)c3c(-c4ccc5nc(C)oc5c4)c[nH]c3n2)c(OC)c1`, the pIC50 in [1] was 6.98; in data set [2], 6.17; in [8], 6.87. The outcome in the data set with MDA-MB-231 and with MDA-MB-468 was Active. Further, the remaining at 1 h in data set [3] came out at 91%; in data set [9], 98%. The clearance in data set [4] was 9.3 mL/min/kg. Moreover, the inhibition in vivo at 10 mg/kg in the data set on CAL-51 amounted to 71%. For the same molecule, the inhibition in data set [5], in data set [6] and in data set [7] was greater than 80% each time.
